Source: PubChem BioAssay
Sampled rows, rich in hits. Any-hit rate of the full collection: about 2.9%.
DNA FID counter = fluorescent intercalator displacement, NS3 helicase counter-screen; AID 1845; DNA fluorescent intercalator displacement, fluorescence; inhibition, % at 7.9 µM; hit rate 0.17% among 290,000; in the data active = inhibition above about 37%;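 also: 0% = vehicle and 100% = reference compound; higher means more ethidium bromide displaced from hairpin DNA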
SUMO HTRF inh = blocks human SUMOylation mediated by UBC9; P63279; HTRF SUMOylation assay, SAE1/SAE2 + UBC9, in vitro; inhibition, % at 35 µM; hit rate 0.36% among 290,000; AID 2006; in the data active = inhibition above about 50%, passing the limit was not always enough
Target sequence (P63279 whole entry, looked up): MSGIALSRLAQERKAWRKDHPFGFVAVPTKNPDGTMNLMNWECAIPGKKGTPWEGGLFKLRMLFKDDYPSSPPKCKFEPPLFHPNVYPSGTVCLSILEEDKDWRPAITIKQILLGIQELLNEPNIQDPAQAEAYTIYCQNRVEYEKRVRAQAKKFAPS
VIM-2 inh = blocks Pseudomonas aeruginosa VIM-2 metallo-beta-lactamase. purified VIM-2, nitrocefin hydrolysis, epi-absorbance fluorescence. inhibition, % at 5.6 µM. hit rate 0.89% among 290,000;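 active = inhibition above the mean of all tested compounds plus 3 SD, cutoff set per screening run, cut at about 7.5% in these data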;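 also: red hydrolysis product quenches plate fluorescence so inhibitors raise well fluorescence; 0% = enzyme with DMSO and 100% = DMSO without enzyme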
Mot1-301 SUMO = blocks SUMOylation pathway, rescuing yeast Mot1-301 growth; S. cerevisiae Mot1-301 growth rescue, ATP luminescence, 38.5C; percent above DMSO median, 100 means doubled; growth rescue, % at 18.8 µM; hit rate 1% among 320,000; AID 2716;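 active = every valid replicate shows activation above 250% relative to neutral control wells; inactive = the rest, any valid replicate at or below 250%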;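 also: OY570 slx delta 5 strain wells were the positive control but not used for scaling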
NALP1 inh = blocks the NALP1 inflammasome reconstituted in yeast; hit rate 0.61% among 280,000; inhibition, % at 10 µM; S. cerevisiae NALP1/ASC/caspase-1 growth, X-gal OD620, 72 h; in the data active = inhibition mostly above about 24%, no sharp cut-off; inactive = mostly below about 32%
IMP-1 inh = blocks Pseudomonas aeruginosa IMP-1 metallo-beta-lactamase; purified IMP-1, nitrocefin hydrolysis, epi-absorbance fluorescence; inhibition, % at 5.6 µM; hit rate 0.45% among 290,000; AID 1556;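 active = inhibition above the mean plus 3 SD of all compounds in the same screening run, cut at about 4.5% in these data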;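 also: 0% = IMP-1 with DMSO and 100% = DMSO wells lacking enzyme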
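assay system = purified recombinant IMP-1 metallo-beta-lactamase enzyme | schedule = 15 min preincubation plus 25 min reaction at 25 °C | signal = Epi-absorbance fluorescence, 480 nm excitation, 530 nm emission | read-out basis = percent inhibition from optical density relative to buffer-blank wells | controls = IMP-1 with DMSO as 0%, enzyme-free DMSO as 100%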
Numbers without * were called inactive; nt = no result given.

SMILES | DNA FID counter | SUMO HTRF inh | VIM-2 inh | Mot1-301 SUMO | NALP1 inh | IMP-1 inh
O=C(NC(=S)NCCCN1CCOCC1)c1ccc([N+](=O)[O-])cc1 | 4 | 6 | 1 | 46 | 47 | -3
Cc1ccc(C)c(NS(=O)(=O)c2ccc3[nH]c(=O)oc3c2)c1 | -2 | 8 | 0 | -15 | 17 | -1
Cc1ccc(C)c(S(=O)(=O)Nc2ccc3oc(C)c(C(=O)O)c3c2)c1 | -26 | -1 | 2 | 9 | 10 | 6.0*
Cc1ccc(-c2csc(NC(=O)c3ccc(Br)cc3)c2C(=O)O)cc1 | -8 | 27 | -2 | 6 | 61* | -1
CCn1c(SCC(=O)N2CCOCC2)nc2c([nH]c3ccccc32)c1=O | -14 | 11 | 8.0* | -3 | 5 | -1
CCc1ccccc1NC(=S)N(CCCN(C)C)Cc1cc2cc3c(cc2[nH]c1=O)OCO3 | 43* | 25 | 1 | -16 | 13 | 0
C#CCOCCOCCOCCNc1nc(N2CCN(C(=O)[C@H]([C@@H](C)CC)n3cc([C@@H](N)CO)nn3)CC2)nc(N2CCN(C(=O)[C@H](CCCCN)n3cc([C@@H](N)C(C)CC)nn3)CC2)n1 (stereo partly drawn) | 52* | 12 | -1 | -9 | -8 | 14*
CCOC(=O)/C(=C\c1ccc(Cl)cc1)c1nc2sc(C)c(C)c2c(=O)[nH]1 | -4 | 10 | -6 | -25 | 44* | -5
CN1CCN(CC(O)COc2ccc(OCC(O)CN3CCN(C)CC3)cc2)CC1 (stereo not drawn) | 24 | 3 | -1 | 70 | 18 | 1
O=C(O)C1Cc2[nH]cnc2C(c2ccc(F)cc2)N1 (stereo not drawn) | -9 | 8 | 1 | -5 | 9 | 0
CC(C)Oc1cccc(C(=O)N/N=C/c2coc3ccccc3c2=O)c1 | -7 | 8 | -7 | 12 | -6 | 5.3*
Cc1ccc(S(=O)(=O)Cn2nnnc2C(C(C)C)N2CCC(O)CC2)cc1 (stereo not drawn) | -24 | -2 | -2 | -10 | -17 | -3
CCN(C(=O)COC(=O)CCn1c(C)csc1=O)c1c(N)n(Cc2ccccc2)c(=O)[nH]c1=O | nt | nt | nt | 7 | nt | nt
COc1cc2c(cc1OC)CN(C(=O)c1ccc(N3CCCC3)c([N+](=O)[O-])c1)CC2 | nt | nt | nt | -6 | nt | nt
N#CC(C(=O)NCc1ccccc1)c1nc2ccccc2nc1N1CCCC1 (stereo not drawn) | -4 | 12 | 0 | 9 | 4 | 8.2*
Cc1ccc(N2CCCn3c2cc(C)c(C#N)c3=O)cc1Cl | -6 | -4 | 7.8* | 8 | 6 | -1
COc1ccc(S(=O)(=O)N2CCCC(C(=O)NCCN3CCOCC3)C2)cc1C (stereo not drawn) | 3 | -2 | -1 | 318* | 9 | -1
O=[N+]([O-])c1ccc(Nc2ccccn2)c([N+](=O)[O-])c1 | 8 | 18 | -5 | 14 | 26* | -5
C/C(N)=C(/C#N)C(=O)CSc1nnc(Nc2cccc(C)c2C)s1 | -30 | 22 | -3 | 41 | -8 | -3
Cc1nn(-c2ccccc2)c(Cl)c1C1C(C#N)=C(N)Oc2c1c(C)nn2-c1ccccc1 (stereo not drawn) | -17 | 27 | 1 | 4 | 9 | -3
O=C(Nc1c(F)c(F)c(F)c(F)c1F)NC1CCCCC1 | -4 | 22 | 1 | 699* | 10 | 1
N=c1c(C(=O)NC2CCCCC2)cc2c(=O)n3ccccc3nc2n1Cc1cccnc1 | -1 | 11 | 8.2* | -17 | -12 | -2
CCc1nc2ccccc2n1CC1CC1(Cl)Cl (stereo not drawn) | 0 | 18 | -3 | 173 | 37* | -2
N#Cc1ccccc1OCC(=O)OCCCOC(=O)COc1ccccc1C#N | -34 | 1 | 0 | 300* | 19 | 0
CC(=O)/C=C(\C)Nc1ccccc1O | -2 | 28 | -1 | -10 | 43* | -3
SMILES | DNA FID counter | SUMO HTRF inh | VIM-2 inh | Mot1-301 SUMO | NALP1 inh | IMP-1 inh
Cc1ccc(CN2CCNC(=O)C2CC(=O)NC2CCCCCC2)cc1 (stereo not drawn) | -27 | 16 | -3 | 0 | 7 | -2
CC(C)CC(NC(=O)C(NC(=O)C1CCC(=O)N1C(=O)OCc1ccccc1)C(C)C)C(=O)N1CCCC1C(N)=O (stereo not drawn) | -20 | 6 | -1 | -19 | 4 | -3
N#C/C(=C\c1cccc(O)c1)c1nc2ccccc2o1 | -6 | -5 | -3 | -10 | -7 | -4
CCOc1cc(/C=C2\SC(=Nc3ccc(F)cc3)N(c3ccc(F)cc3)C2=O)ccc1OCC(=O)O | 44* | 26 | 0 | 4 | 5 | -2
CC(=O)Nc1ccc(S(=O)(=O)N[C@@H](C)C(=O)N2CCN(c3ccccn3)CC2)cc1 | nt | nt | nt | 0 | nt | nt
Cc1cc(Cl)ccc1OCCCC(=O)N/N=C/c1cccc([N+](=O)[O-])c1 | -3 | -6 | -2 | 73 | nt | 0
COC(=O)c1ccc(N2CCS(=O)(=O)CC2)cc1 | -2 | 13 | -1 | -10 | -6 | -1
CCCc1cc(=O)oc2c(CN3CCCC3)c(O)ccc12 | 3 | 30 | 0 | nt | -14 | -2
